Screening results (PubChem)
The list is not random: actives were taken first. Their share in the collection is about 3.3%.
SENP6 inh: SENP6 protease inhibition. Q9GZR1. Recombinant SENP6 catalytic domain, aminoluciferin luminescence. inhibition, % at 10 µM. hit rate 1.8% among 330,000. AID 2599;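 active = inhibition above about 50% at the single tested dose, limit read from the data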;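 also: plate controls were DMSO wells with enzyme for no effect and DMSO wells lacking enzyme for full effect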
SENP8 block-1: SENP8 protease inhibition; purified SENP8, Z-RLRGG-aminoluciferin cleavage, luminescence; inhibition, % at 10 µM; hit rate 1.2% among 330,000; AID 2540; in the data active = inhibition above about 50%
Target sequence (Q96LD8 whole entry, looked up): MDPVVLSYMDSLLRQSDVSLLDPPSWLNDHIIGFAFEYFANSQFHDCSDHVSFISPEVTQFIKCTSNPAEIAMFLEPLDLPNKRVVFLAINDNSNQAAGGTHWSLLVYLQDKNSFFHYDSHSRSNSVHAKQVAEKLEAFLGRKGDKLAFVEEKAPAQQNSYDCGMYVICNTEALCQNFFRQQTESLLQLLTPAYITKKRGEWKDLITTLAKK
SENP8 block-2: blocks human SENP8 cleavage of Nedd8 substrate. Q96LD8. recombinant SENP8, Nedd8 substrate fluorescence. inhibition, % at 20 µM. hit rate 0.64% among 360,000. AID 602440; in the data active = inhibition mostly above about 40%, no sharp cut-off; inactive = mostly below about 27%
SENP1 inh: blocks the human SENP1 SUMO protease catalytic domain. Q9P0U3. recombinant SENP1 catalytic domain, CyPet-SUMO1-YPet FRET cleavage. inhibition, % at 10 µM. hit rate 0.21% among 360,000;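 active = inhibition at least 30% at 10 µM, raw YFP signal under a set limit, fluorescence ratio 0.5 to 1.5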;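 also: 0% = enzyme with DMSO and 100% = no enzyme wells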
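Test system: recombinant human SENP1 catalytic domain, His6-tagged / Medium: pH 8 Tris buffer with EDTA, NaCl, BME, BSA, NP40, catalase / Also added: SUMO1 FRET substrate flanked by Cypet and Ypet, 25 nM / Times: 50 min reaction at room temperature / Signal: FRET, CFP and YFP emission / Control set: no-enzyme low control and enzyme-plus-DMSO high control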
CendR NRP1 mod: NRP-1/CendR interaction modulation. O14786. FAM-RPARPAR peptide binding to NRP-1, fluorescence polarization. inhibition, % at 25 µM. hit rate 0.85% among 360,000. AID 602438;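 active = inhibition or corrected inhibition above about 18%, plus a signal ratio from 0.5 to 1.5, limit read from the data, passing the limit was not always enough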
SENP7 block: blocks the human protease SENP7 | inhibition, % at 5 µM | hit rate 1.5% among 330,000 | recombinant SENP7, Z-RLRGG-aminoluciferin luminescence, 40 min | Q9BQF6;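 active = inhibition above about 50% at the single test dose, limit read from the data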;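 also: plate controls were DMSO with enzyme for no effect and no enzyme buffer wells for full effect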
Target sequence (Q9BQF6 706-1050 limits assumed): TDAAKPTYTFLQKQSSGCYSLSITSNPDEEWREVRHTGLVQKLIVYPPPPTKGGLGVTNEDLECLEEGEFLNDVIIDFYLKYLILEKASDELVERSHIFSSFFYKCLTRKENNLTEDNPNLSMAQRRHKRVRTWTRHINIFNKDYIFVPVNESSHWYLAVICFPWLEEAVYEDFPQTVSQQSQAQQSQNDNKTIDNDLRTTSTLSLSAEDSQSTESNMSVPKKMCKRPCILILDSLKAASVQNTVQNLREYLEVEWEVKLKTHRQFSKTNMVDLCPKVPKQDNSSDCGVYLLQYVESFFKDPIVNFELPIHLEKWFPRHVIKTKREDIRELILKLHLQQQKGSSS
Starred values were filed as active, the others as inactive; . = no result shown.

SMILES	SENP6 inh	SENP8 block-1	SENP8 block-2	SENP1 inh	CendR NRP1 mod	SENP7 block
CC(CCc1ccccc1)NC(=O)CNC(=O)c1cccs1 (stereo unspecified)	-3	9	1	1	28*	-5
O=C(N/N=C\c1cc(Cl)ccc1O)c1ccc(S(=O)(=O)N2CCCCC2)cc1	9	1	9	51*	10	7
COc1ccc2c(-c3ccccc3)cc(SC(C)C(N)=O)nc2c1 (stereo unspecified)	-23	-19	-108	-7	29*	-11
Cc1cc(Cl)ccc1C(O)c1ncc(-c2ccc(F)cc2)[nH]1 (stereo unspecified)	.	.	4	1	-11	.
CC1=NN(c2ccc(C)cc2C)C(=O)C1C(c1ccccc1)C1C(=O)N(c2ccc(C)cc2C)N=C1C (stereo unspecified)	10	5	92*	0	12	15
C=C1C[C@@]23CCC4[C@@](C)(CCC[C@@]4(C)C(=O)OC)C2CC[C@]1(OC(C)=O)C3 (stereo partly specified)	-4	-8	8	4	30*	-2
O=C(NC1CC2CCC(C1)N2Cc1ccccc1)c1ccccc1Cl (stereo unspecified)	10	12	1	-3	4	0
O=C1C(NS(=O)(=O)c2cccs2)=C(N2CCOCC2)C(=O)c2ccccc21	-13	1	42*	-1	0	6
Cc1ccsc1C(=O)OCC(=O)NC1CCCCC1	.	.	15	3	-7	.
Cc1ccc(OC(=O)N(C)C[C@H]2OCc3cn(nn3)CCCC(=O)N([C@H](C)CO)C[C@@H]2C)cc1	.	.	6	0	-4	.
CC1(C)CC(=O)C(C(c2ccc3c(c2)OCO3)C2C(=O)CC(C)(C)CC2=O)C(=O)C1	.	.	9	-2	6	.
O=C1c2ccccc2C(c2nnnn2-c2ccc3c(c2)OCCO3)N1Cc1cccnc1 (stereo unspecified)	.	.	33	-5	6	.
O=C(COC(=O)c1ccccc1)Nc1ncc([N+](=O)[O-])s1	5	6	17	-16	-18	-4
CC(=O)NC(c1cccs1)c1cc([N+](=O)[O-])c2cccnc2c1O (stereo unspecified)	.	.	45*	-5	9	.
COc1cccc(C(O)c2nc(-c3cnn(C)c3)cs2)c1 (stereo unspecified)	.	.	14	1	-11	.
O=C(CSc1ccc([N+](=O)[O-])cc1)NCC1CCCCC1	-2	1	10	2	26*	-3
CCN1CCN(c2cc(N3CCN(C(=O)c4ccco4)CC3)c3c4c(onc24)-c2ccccc2C3=O)CC1	10	3	68*	11	-82	3
CCCC[n+]1ccn(C2=C([O-])c3ccccc3C(=O)/C2=N\S(=O)(=O)c2ccc(Br)cc2)c1	49	-1	74*	2	4	22
CN(C)CCCN(C(=O)c1ccc([N+](=O)[O-])s1)c1nc2cc3c(cc2s1)OCCO3	47	55*	19	0	18	5
Cn1cnc2cc(NC(=O)c3ccco3)ccc21	-21	-15	10	1	24*	-10
COc1ccc(C(C)C)cc1-c1cc(C(=O)NCc2cccc(C(F)(F)F)c2)[nH]n1	.	.	8	-1	21*	.
COCCn1nnnc1SCC(=O)c1ccc(F)cc1	-10	-7	13	0	-3	-10
Cc1ccc(Cc2c(-c3ccc(F)cc3)nc3c(C)cc(Br)cn23)cc1	.	.	-3	40*	-7	.
CC1=NN(c2ccccc2C(=O)O)C(=O)C1N=Nc1ccccc1 (stereo unspecified)	-1	-4	28	5	-1	-1
Oc1ccc(N=Nc2cccc(Cl)c2)cc1C=Nc1ccc(N2CCOCC2)cc1	.	.	53*	6	-12	.
SMILES	SENP6 inh	SENP8 block-1	SENP8 block-2	SENP1 inh	CendR NRP1 mod	SENP7 block
CCSc1nc2ccccc2n1Cc1cccc([N+](=O)[O-])c1	3	3	15	-1	23*	3
COc1ccc(C2=NN(c3ccccc3)C(=O)/C2=C\c2ccc(O)c(OC)c2)cc1	17	1	55*	3	-28	16
O=C(N/N=C/c1cccc([N+](=O)[O-])c1O)C(O)(c1ccccc1)c1ccccc1	4	-8	19	0	-5	-7
CC1Cc2ccccc2N1C(=O)COC(=O)/C=C/c1ccc(F)cc1 (stereo unspecified)	7	1	8	1	10	1
COc1cc(C)cc(C(=O)O)c1C1=C(O)c2cccc(O)c2C(=O)C1=O	-3	4	55*	-4	28*	5
COc1ccccc1NC1=C(Cl)C(=O)N(c2ccccc2)C1=O	1	0	34	3	-6	-2
Cn1nc(-c2ccccn2)nc2c(=O)n(C)c(=O)nc1-2	-8	97*	93*	33*	28*	96*
CC(C(=O)c1ccc(Br)cc1)[n+]1cccc(NC(=O)c2ccccc2)c1 (stereo unspecified)	-5	-12	31	1	17	-2
COc1cc([N+](=O)[O-])ccc1NC(=O)CCCOc1cccc(C)c1	8	1	24	0	20*	-1
O=C(/C=C/c1cccnc1)c1ccc(NC(=O)c2cccc(Br)c2)cc1	-2	-5	6	1	19*	-8
CC(C)(C)c1ccc(-c2ccc3c(c2)S(=O)(=O)c2ccccc2C3=O)cc1	-3	-14	-27	-1	-1	7
CSCCCNC(=S)N1CCN(c2ccc(C(C)=O)cc2)CC1	17	1	-170	2	24*	2
O=C(/C(N=Nc1cccc([N+](=O)[O-])c1)=C(/O)c1ccc(Br)cc1)C(F)(F)F	-7	-10	29	5	9	1
N#C/C(=C(/O)c1ccc(F)cc1)c1nc2ccccc2s1	87*	82*	-2	-11	-13	51*
O=C(NC(=S)Nc1ccccc1N1CCCC1)c1ccco1	31	8	-8	-37	28*	15
O=C(c1ccccc1F)N1CCN(C(=O)C(c2ccccc2)c2ccccc2)CC1	-14	3	4	1	22*	-1
CNC(=O)C(C)Sc1ccc(S(=O)(=O)N2CCOCC2)cn1 (stereo unspecified)	11	3	16	2	22*	6
COc1cccc(-c2ccccc2C2=CC(=O)CC(C)(C)C2=O)c1	.	.	14	0	1	.
COc1ccc(N2CCCC2)c(NC(=O)c2ccc(Br)o2)c1	-13	3	-10	-7	61*	1
Cc1cccc(NC(=O)c2cnc3ccccn3c2=O)c1	81*	67*	-42	-1	0	67*
